An excerpt weighted towards active compounds, which were near 3.5% of everything screened.
MrgX1 agonist – activates human MrgX1 receptor signaling | MrgX1-HEK293 cells, Fluo-4 calcium fluorescence, agonist mode; active compounds read high | B-score at 10 µM | actives 0.44% (n = 310,000);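 active means calcium response B-score plate-corrected fluorescence ratio at least 3 library SD, with starting fluorescence B-score inside 5 SD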
Target sequence (Q96LB2 whole entry, looked up): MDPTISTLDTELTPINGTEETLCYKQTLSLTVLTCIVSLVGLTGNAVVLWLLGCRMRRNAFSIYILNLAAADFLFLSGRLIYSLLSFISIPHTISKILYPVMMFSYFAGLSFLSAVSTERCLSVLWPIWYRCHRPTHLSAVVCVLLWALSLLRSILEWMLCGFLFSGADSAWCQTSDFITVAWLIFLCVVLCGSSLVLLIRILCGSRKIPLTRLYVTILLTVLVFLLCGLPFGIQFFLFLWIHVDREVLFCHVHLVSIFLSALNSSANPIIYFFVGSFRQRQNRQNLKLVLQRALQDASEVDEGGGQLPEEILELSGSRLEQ
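Test system: HEK293 cells stably expressing human MrgX1 receptor; amount: 15,000 cells per well; doses: compound delivered in addition one of three; times: overnight plating before 1 h dye loading; detection: Fluo-4 NW calcium-flux fluorescence, kinetic read; read-out basis: B-scored fluorescence response ratio; controls: positive and negative controls per plate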
MrgX1 antagonist – blocks BAM8-22 activation of human MrgX1 receptor. B-score at 10 µM. AID 588676. MRGX1-HEK293 calcium flux, Fluo-4, BAM8-22 antagonism; active compounds read low. actives 1.3% (n = 310,000);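 active means calcium-response B-score plate-corrected more than 3 library SD below zero, starting fluorescence within 5 deviations, no agonist response on first addition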;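 further: peak minus trough fluorescence over baseline after final BAM8-22 challenge near maximal dose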
RGS4 pot – RGS4 potentiation or activation; HEK293 M3R/inducible RGS4, carbachol calcium flux Fluo4; active compounds read low; B-score at 10 µM; actives 0.92% (n = 310,000); AID 463111;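 active means B-score of the integrated calcium signal more than 4 SD below the library mean, with starting fluorescence not abnormally high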;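 further: negative B-score means reduced calcium response which marks RGS4 activation or potentiation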
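System – HEK293 FlpIn-TREx cells, stable M3R, doxycycline-inducible RGS4 · Reagent – ECmax carbachol challenge · Times – compound preincubation 20 min at room temperature before agonist · Technique – Fluo4 fluorescence kinetic imaging of calcium · Measure – B score of integrated Fluo4 ratio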
MrgX1 allo act – human MrgX1 positive allosteric modulation, primary screen. Q96LB2. MrgX1-HEK293, Fluo-4 calcium flux, FDSS; active compounds read high. B-score at 10 µM. actives 0.63% (n = 310,000);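 active means plate-corrected calcium response at least 3 library SD above typical, normal starting fluorescence, not activating the receptor alone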;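 further: compound read alongside a low EC10 to EC30 dose of BAM8-22 agonist; peak minus trough fluorescence over baseline measured at the second addition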
RGS4 inh – human RGS4 inhibition | HEK293 M3R/RGS4 inducible, Fluo-4 calcium flux; active compounds read high; triggered by carbachol at its EC20 | B-score at 10 µM | actives 0.45% (n = 310,000);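 active means B-score, a plate-corrected calcium signal, over three deviations above library mean, with baseline fluorescence within five deviations of library mean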;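 further: RGS4 expression induced by doxycycline in cells with stable M3 receptor; B-score is computed from the integrated fluorescence ratio over baseline after carbachol; higher B-score means a larger calcium signal and so more RGS4 inhibition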
Target sequence (P49798 whole entry, looked up): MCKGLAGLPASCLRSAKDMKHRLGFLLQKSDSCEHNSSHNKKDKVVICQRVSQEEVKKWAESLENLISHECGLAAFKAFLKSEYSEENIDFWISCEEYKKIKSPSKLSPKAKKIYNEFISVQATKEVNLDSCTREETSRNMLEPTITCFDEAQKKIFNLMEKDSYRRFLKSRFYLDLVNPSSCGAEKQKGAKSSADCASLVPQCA
MrgX1 antag conf – human MrgX1 receptor antagonism, re-confirmation screen | actives 19% (n = 2,300) | shares compounds with MrgX1 antagonist | remaining BAM8-22 calcium response % of control (active compounds read low), % at 10 µM | MrgX1-HEK293, BAM8-22 calcium flux, Fluo-4; active compounds read low;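 active means remaining agonist calcium response no higher than 100% minus 3 SD of agonist-only control wells, with starting fluorescence near control levels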;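 further: agonist BAM8-22 given at a near maximal EC90 to ECmax level; peak minus minimum fluorescence divided by baseline after agonist addition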
HEK293 Ca flux – MrgX1 antagonist counter-screen hit in parental HEK293 cells; shares compounds with MrgX1 antagonist; Fluo-4 calcium fluorescence, FDSS; AID 624111; actives 2% (n = 4,000); fluorescence ratio F(max-min)/F0 at 10 µM;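 active means duplicate-averaged calcium fluorescence ratio at least three times the standard deviation of buffer wells, a nonspecific response in parental cells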
HEK293 Ca counter – MrgX1 allosteric activator counter-screen hit in parental HEK293 cells; shares compounds with MrgX1 antagonist; parental HEK293 calcium flux, Fluo-4 fluorescence ratio; active compounds read high; fluorescence ratio F(max-min)/F0 at 10 µM; actives 0.4% (n = 4,000); AID 624114;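 active means calcium fluorescence ratio, averaged over duplicates, at least 3 SD of the buffer-well ratio, meaning a nonspecific response in receptor-free cells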;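 further: untransfected parental HEK293 lacking MrgX1 used as counterscreen for MrgX1 allosteric activators; fluorescence change taken during the second addition on a kinetic imager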
HEK293 Ca cntr2 – counter-screen for MrgX1 activators: effect in parental HEK293 cells | shares compounds with MrgX1 antagonist | Fluo-4 calcium fluorescence (FDSS); active compounds read high | fluorescence ratio F(max-min)/F0 at 10 µM | actives 8.7% (n = 4,000) | AID 624115;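 active means calcium fluorescence ratio at least three times the spread of buffer wells, meaning a non-specific response in parental cells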
Each line names hits and unclear results; the compound was inactive in the other large screens (follow-up assays come after a bar, where shown); ! = not confirmed by another sample.

COc1ccccc1NC(=O)c1ccc(NC(=O)COC(=O)C2(C)CC2(Cl)Cl)cc1 (stereo not given)	none
CCOC(=O)C1CCCN(C(=O)CSCc2ccccc2)C1 (stereo not given)	MrgX1 antagonist -8.9 | MrgX1 antag conf inactive | HEK293 Ca flux inactive | HEK293 Ca counter inactive | HEK293 Ca cntr2 inactive
Cc1ccc(-c2csc(NC(=O)c3ccc4c(=O)n5c(nc4c3)CCCCC5)n2)cc1	MrgX1 antagonist -5.5 | MrgX1 antag conf 71% | HEK293 Ca flux inactive | HEK293 Ca counter inactive | HEK293 Ca cntr2 inactive
CCC(=O)N1CCN(c2ccnc3cc(Cl)ccc23)CC1	none
CC1(C)CC(NCc2ccncc2)CC(C)(C)N1	MrgX1 antagonist -9.66 | MrgX1 antag conf 85.6% | HEK293 Ca flux inactive | HEK293 Ca counter inactive | HEK293 Ca cntr2 inactive
Cn1ccnc1SCC(=O)Nc1ccc(Br)cc1C(F)(F)F	MrgX1 antagonist -5.9 | MrgX1 antag conf inactive | HEK293 Ca flux inactive | HEK293 Ca counter inactive | HEK293 Ca cntr2 inactive
CCOc1cc(/C=N/N=C2/NC(=O)C(CC(=O)O)S2)ccc1OCc1ccccc1Cl (stereo not given)	none
Cc1ccc(C)c(CN2C(=O)C3CCCN3c3ccc(C#N)cc32)c1 (stereo not given)	MrgX1 antagonist -5.6 | MrgX1 antag conf inactive | HEK293 Ca flux inactive | HEK293 Ca counter inactive | HEK293 Ca cntr2 inactive
COc1ccc(NC(=O)CSc2ccccn2)cc1OC	MrgX1 antagonist -4.8 | MrgX1 antag conf inactive | HEK293 Ca flux inactive | HEK293 Ca counter inactive | HEK293 Ca cntr2 inactive
CCN(CC)C(=O)Cn1cc(S(=O)(=O)CC(=O)Nc2ccc(C(N)=O)cc2)c2ccccc21	none
COC(=O)CCC(=O)NNC(=O)c1ccc([N+](=O)[O-])cc1	none
Cc1[nH]c2ccccc2c1C(=O)C(=O)NCc1cccs1	none
CCCSCC(=O)Nc1ncc2c(n1)-c1ccccc1CC2	MrgX1 antagonist -4.7 | MrgX1 antag conf 75% | HEK293 Ca flux inactive | HEK293 Ca counter inactive | HEK293 Ca cntr2 inactive
Cc1ccc(NS(=O)(=O)c2ccc(Cl)c(C(=O)Nc3cccc(C(=O)O)c3)c2)cc1	none
CC1C(=O)NN=C1C(=O)N/N=C/c1cccs1 (stereo not given)	MrgX1 antagonist -11 | MrgX1 antag conf inactive | HEK293 Ca flux inactive | HEK293 Ca counter inactive | HEK293 Ca cntr2 inactive
Cn1c(-c2ccc(CN3CCCCC3)o2)nc2ccccc21	MrgX1 antagonist -5.31 | MrgX1 antag conf inactive | HEK293 Ca flux inactive | HEK293 Ca counter inactive | HEK293 Ca cntr2 inactive
Cc1ccc(C)c(S(=O)(=O)C(C#N)c2nc3ccccc3nc2N2CC(C)OC(C)C2)c1 (stereo not given)	MrgX1 antagonist -7.42 | MrgX1 antag conf 81.4% | HEK293 Ca flux inactive | HEK293 Ca counter inactive | HEK293 Ca cntr2 55.8
COc1ccccc1NC(=O)CSc1ccc(-c2ccc(-n3ccnc3)cc2)nn1	MrgX1 antagonist -5.1 | MrgX1 antag conf inactive | HEK293 Ca flux inactive | HEK293 Ca counter inactive | HEK293 Ca cntr2 inactive
CCOC(=O)c1ccc(-n2[nH]c(-c3ccccc3)cc2=O)cc1	MrgX1 antagonist -5.8 | MrgX1 antag conf 71% | HEK293 Ca flux inactive | HEK293 Ca counter inactive | HEK293 Ca cntr2 inactive
O=C(Nc1ccc(-c2ccccc2)cc1)c1ccc2c(c1)S(=O)(=O)c1ccccc1C2=O	MrgX1 antagonist -4.7 | MrgX1 antag conf inactive | HEK293 Ca flux inactive | HEK293 Ca counter inactive | HEK293 Ca cntr2 inactive
Cc1c(/C(O)=C2\C(=O)C(=O)N(CCN(C)C)C2c2ccccc2)cnn1-c1ccccc1 (stereo not given)	none
NC(=O)c1ccsc1NC(=O)COC(=O)Cc1cccc2ccccc12	MrgX1 antagonist -6.84 | MrgX1 antag conf 42.5% | HEK293 Ca flux inactive | HEK293 Ca counter inactive | HEK293 Ca cntr2 inactive
Cc1ccc(NC(=O)COC(=O)C2CCC2)cc1S(=O)(=O)N1CCCCC1	MrgX1 antagonist -5.38 | MrgX1 antag conf 84.1% | HEK293 Ca flux inactive | HEK293 Ca counter inactive | HEK293 Ca cntr2 inactive
O=C(COc1ccc2ccccc2c1)Nc1ccc(Br)cc1C(=O)O	none
CCCCc1ccc(S(=O)(=O)Nc2nnc(C)s2)cc1	none
CS(=O)(=O)c1ncc(Cl)c(C(=O)Nc2ccc(OC(F)F)cc2)n1	MrgX1 antagonist -4.9 | MrgX1 antag conf inactive | HEK293 Ca flux inactive | HEK293 Ca counter inactive | HEK293 Ca cntr2 inactive
CCN(CC)CCN1C(=O)Cn2c(C)c(C)c3cccc1c32	MrgX1 antagonist -5! | MrgX1 antag conf inactive | HEK293 Ca flux inactive | HEK293 Ca counter inactive | HEK293 Ca cntr2 inactive
CNC[C@@H](Cc1ccccc1)NC[C@@H](CC1CCCCC1)NCCCc1ccccc1	none
NC(=O)c1ccsc1NC(=O)CSc1ccccc1F	MrgX1 antagonist -4.87 | MrgX1 antag conf inactive | HEK293 Ca flux inactive | HEK293 Ca counter inactive | HEK293 Ca cntr2 inactive
CC1CCC(C(C)C)C(OP(=O)(c2ccccc2)C(O)c2ccncc2)C1 (stereo not given)	none
COC(=O)COc1cccc2c(=O)n(CC(=O)N3CCCc4ccccc43)ccc12	MrgX1 antagonist -8.94 | MrgX1 antag conf inactive | HEK293 Ca flux inactive | HEK293 Ca counter inactive | HEK293 Ca cntr2 inactive
COc1cccc(NC(=O)CSc2nnc3ccc(-c4ccncc4)nn23)c1	none (no result: MrgX1 agonist, MrgX1 antagonist, MrgX1 allo act)
CN(Cc1ccccc1)C(=O)COC(=O)C1CCN(S(=O)(=O)c2ccc3c(c2)OCCO3)CC1	none
CCOC(=O)C1CCN(S(=O)(=O)c2ccc3[nH]c(=O)ccc3c2)CC1	MrgX1 antagonist -4.7 | MrgX1 antag conf inactive | HEK293 Ca flux inactive | HEK293 Ca counter inactive | HEK293 Ca cntr2 inactive
Nc1c(C(=O)NC2CCCC2)sc2nc(-c3cccs3)ccc12	MrgX1 antagonist -4.7 | MrgX1 antag conf inactive | HEK293 Ca flux inactive | HEK293 Ca counter inactive | HEK293 Ca cntr2 inactive
O=C(NCCNc1ccc(Cl)cc1[N+](=O)[O-])c1cccnc1	none
Cc1noc(C)c1COC(=O)c1cccc(S(=O)(=O)N2CCOCC2)c1	none
O=C(Nc1ncc2c(n1)-c1ccccc1CC2)c1ccc(Cl)cc1	MrgX1 antagonist -5.2 | MrgX1 antag conf inactive | HEK293 Ca flux inactive | HEK293 Ca counter inactive | HEK293 Ca cntr2 inactive
CN(Cc1ccccc1)Cc1c[nH]c2ccccc12	none
O=C(C[n+]1ccccc1)N/N=C/c1cc(Br)ccc1O	none
